Source: ChEMBL document CHEMBL4177761, “Highlights of the Structure-Activity Relationships of Benzimidazole Linked Pyrrolidines Leading to the Discovery of the Hepatitis C Virus NS5A Inhibitor Pibrentasvir (ABT-530)” (J Med Chem, 2018)
Changes are numbered by the printed parent chain. Converted amounts (≈) assume the structure as drawn.

Experiments:
[1] = molecular target: T1, Nonstructural protein 5A (Hepatitis C virus) (UniProt Q5L478); assay: Inhibition of NS5A Q30R mutant in HuH7 cell infected HCV genotype 1a H77 assessed as decrease in viral replication after 4 days by luciferase reporter gene assay relative to wild type protein; details: Hepatitis C virus (isolate H77)
T1 sequence (whole entry): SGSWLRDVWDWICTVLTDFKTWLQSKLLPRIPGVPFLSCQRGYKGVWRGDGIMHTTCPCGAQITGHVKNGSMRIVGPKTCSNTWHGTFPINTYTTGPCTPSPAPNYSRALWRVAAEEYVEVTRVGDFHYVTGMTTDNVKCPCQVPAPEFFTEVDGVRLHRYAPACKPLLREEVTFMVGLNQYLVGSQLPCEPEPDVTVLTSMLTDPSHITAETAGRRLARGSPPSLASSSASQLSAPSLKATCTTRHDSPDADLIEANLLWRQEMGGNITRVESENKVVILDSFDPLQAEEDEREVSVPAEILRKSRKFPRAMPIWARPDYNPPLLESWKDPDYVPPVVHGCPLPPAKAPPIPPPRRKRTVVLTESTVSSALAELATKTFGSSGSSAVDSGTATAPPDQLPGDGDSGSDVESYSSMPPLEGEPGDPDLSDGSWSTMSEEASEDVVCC
In short: (§1)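 Stable subgenomic luciferase replicons in Huh-7 cells: genotype 1a-H77 carrying NS5A substitutions M28T, Q30E, Q30R, Y93C, Y93H or Y93N, tested alongside the wild-type replicon. Cells are incubated 4 days with compound in DMEM with 5% FBS. Luciferase read-out, EC50 by 4-parameter logistic fit, and fold change versus wild type.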

[2] = tested on: T2, Nonstructural protein 5A (Hepatitis C virus), Q5L478 [Y93N]; assay: Inhibition of NS5A Y93N mutant in HuH7 cell infected HCV genotype 1b Con1 assessed as decrease in viral replication after 4 days by luciferase reporter gene assay relative to wild type protein; details: Hepatitis C virus (isolate Con1)
T2 sequence (whole entry): T1 sequence (whole entry) with Y93N
In short: as §1, with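 “1b-Con1” for “1a-H77”, “NS5A” for “NS5A substitutions M28T, Q30E, Q30R, Y93C,”, “from a” for “by”, “expressed as” for “and”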

[3] = tested on: T3, Nonstructural protein 5A (Hepatitis C virus), Q5L478 [Y93C]; assay: Inhibition of NS5A Y93C mutant in HuH7 cell infected HCV genotype 1a H77 assessed as decrease in viral replication after 4 days by luciferase reporter gene assay relative to wild type protein; details: Hepatitis C virus (isolate H77); in short: as §1
T3 sequence (whole entry): T1 sequence (whole entry) with Y93C

[4] = molecular target: T1, Nonstructural protein 5A (Hepatitis C virus); assay: Inhibition of NS5A Q30E mutant in HuH7 cell infected HCV genotype 1a H77 assessed as decrease in viral replication after 4 days by luciferase reporter gene assay relative to wild type protein; details: Hepatitis C virus (isolate H77); in short: as §1
[5] = tested on: T4, Nonstructural protein 5A (Hepatitis C virus), Q5L478 [Y93H]; assay: Inhibition of NS5A Y93H mutant in HuH7 cell infected HCV genotype 1a H77 assessed as decrease in viral replication after 4 days by luciferase reporter gene assay relative to wild type protein; details: Hepatitis C virus (isolate H77); in short: as §1
T4 sequence (whole entry): T1 sequence (whole entry) with Y93H

[6] = molecular target: T1, Nonstructural protein 5A (Hepatitis C virus); assay: Inhibition of NS5A M28T mutant in HuH7 cell infected HCV genotype 1a H77 assessed as decrease in viral replication after 4 days by luciferase reporter gene assay relative to wild type protein; details: Hepatitis C virus (isolate H77); in short: as §1
[7] = tested on: T4, Nonstructural protein 5A (Hepatitis C virus), Q5L478 [Y93H]; assay: Inhibition of NS5A Y93H mutant in HuH7 cell infected HCV genotype 1b Con1 assessed as decrease in viral replication after 4 days by luciferase reporter gene assay relative to wild type protein; details: Hepatitis C virus (isolate Con1)
In short: as §1, with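 “1b-Con1” for “1a-H77”, “NS5A” for “NS5A substitutions M28T, Q30E, Q30R, Y93C,”, “from a” for “by”, “expressed as” for “and”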

[8] = tested on: T2, Nonstructural protein 5A (Hepatitis C virus), Q5L478 [Y93N]; assay: Inhibition of NS5A Y93N mutant in HuH7 cell infected HCV genotype 1a H77 assessed as decrease in viral replication after 4 days by luciferase reporter gene assay relative to wild type protein; details: Hepatitis C virus (isolate H77); in short: as §1
[9] = Intrinsic clearance in rat microsomes; type: ADME, Microsome
[10] = AUC (0 to infinity) in mouse at 3 mg/kg, po by LC-MS method; type: ADME, organism-based; set-up: dose 3 mg/kg, route oral, time infinity; details: in vivo
In short: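 Single dose, 3 mg/kg, in mouse or rat. IV vehicle: DMSO:Tween 80:PEG-400:D5W 2:5:20:73 (v/v). PO vehicle: Phosol 53 MCT:PEG-400:Poloxamer 124:Cremophor RH40 40:20:20:20 (w/w). Acetonitrile protein precipitation, then LC-MS/MS in negative-ion MRM against an internal standard; LOQ ~20 ng/mL.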

[11] = Solubility of the compound by CLND method; type: physicochemical
[12] = Lipophilicity, log D of the compound by HPLC method; type: physicochemical
[13] = Intrinsic clearance in human microsomes; type: ADME, Microsome

Row | SMILES | fold change (FC) [1] | fold change (FC) [2] | fold change (FC) [3] | fold change (FC) [4] | fold change (FC) [5] | fold change (FC) [6] | fold change (FC) [7] | fold change (FC) [8] | CLint scaled [9] [mL/min/kg] | AUC(0-inf) [10] [ng·h/mL] | solubility kinetic [11] [µM] | logD [12] | CLint scaled [13] [mL/min/kg]
1 | COC(=O)N[C@H](C(=O)N1CCC[C@H]1c1nc2ccc([C@H]3CC[C@H](c4ccc5nc([C@@H]6CCCN6C(=O)[C@@H](NC(=O)OC)C(C)C)[nH]c5c4)N3c3cc(F)c(N4CCC(c5ccccc5)CC4)c(F)c3)cc2[nH]1)C(C)C | 7 | 1 | 6 | 69 | 72 | 3 | 1 | 145 |  |  |  |  | 
2 | COC(=O)N[C@H](C(=O)N1CCC[C@H]1c1nc2cc(F)c([C@H]3CC[C@H](c4cc5[nH]c([C@@H]6CCCN6C(=O)[C@@H](NC(=O)OC)C6CCOCC6)nc5cc4F)N3c3cc(F)c(N4CCC(c5ccc(F)cc5)CC4)c(F)c3)cc2[nH]1)C1CCOCC1 |  |  |  | 1 | 2 |  |  | 2 |  |  |  |  | 
3 | COC(=O)N[C@H](C(=O)N1CCC[C@H]1c1nc2cc([C@H]3CC[C@H](c4ccc5[nH]c([C@@H]6CCCN6C(=O)[C@@H](NC(=O)OC)C(C)C)nc5c4)N3c3cc(F)c(N4CCC(c5ccc(F)cc5)CC4)c(F)c3)ccc2[nH]1)C(C)C |  |  |  |  |  |  |  |  | 53.3 | 4590 | 0.9 (≈ 0.941 µg/mL) | 5.8 | < 25
4 | COC(=O)N[C@H](C(=O)N1CCC[C@H]1c1nc2cc(F)c([C@H]3CC[C@H](c4cc5[nH]c([C@@H]6CCCN6C(=O)[C@@H](NC(=O)OC)C6CCOCC6)nc5cc4F)N3c3cc(F)c(N4CCC(c5ccccc5)CC4)c(F)c3)cc2[nH]1)C1CCOCC1 |  |  |  | 1 | 3 |  |  | 2 |  |  |  |  | 
5 | COC(=O)N[C@H](C(=O)N1CCC[C@H]1c1nc2cc(F)c([C@H]3CC[C@H](c4cc5[nH]c([C@@H]6CCCN6C(=O)[C@@H](NC(=O)OC)C(C)C)nc5cc4F)N3c3cc(F)c(N4CCC(c5ccccc5)CC4)c(F)c3)cc2[nH]1)C(C)C | 2 | 1 | 6 | 12 | 49 | 1 | 1 | 50 |  |  |  |  | 
6 | COC(=O)N[C@H](C(=O)N1CCC[C@H]1c1nc2cc([C@H]3CC[C@H](c4ccc5[nH]c([C@@H]6CCCN6C(=O)[C@@H](NC(=O)OC)C(C)C)nc5c4)N3c3cc(F)c(N4CCC(c5ccccc5)CC4)c(F)c3)ccc2[nH]1)C(C)C |  |  |  |  |  |  |  |  | 53.3 | 6830 | 1.1 (≈ 1.13 µg/mL) |  | < 25
7 | COC(=O)N[C@H](C(=O)N1CCC[C@H]1c1nc2cc(F)c([C@H]3CC[C@H](c4cc5[nH]c([C@@H]6CCCN6C(=O)[C@@H](NC(=O)OC)[C@@H](C)OC)nc5cc4F)N3c3cc(F)c(N4CCC(c5ccccc5)CC4)c(F)c3)cc2[nH]1)[C@@H](C)OC | 1 | 0.3 | 1 | 2 | 6 | 1 | 1 | 5 |  |  |  |  | 
8 | COC(=O)N[C@H](C(=O)N1CCC[C@H]1c1nc2ccc([C@H]3CC[C@H](c4ccc5nc([C@@H]6CCCN6C(=O)[C@@H](NC(=O)OC)C(C)C)[nH]c5c4)N3c3ccc(-c4ccccc4)cc3)cc2[nH]1)C(C)C | 10 | 1 | 24 | 47 | 329 |  | 1 | 827 |  |  |  |  | 
9 | COC(=O)N[C@H](C(=O)N1CCC[C@H]1c1nc2cc([C@H]3CC[C@H](c4ccc5[nH]c([C@@H]6CCCN6C(=O)[C@@H](NC(=O)OC)C(C)C)nc5c4)N3c3cc(F)c(N4CCCCC4)c(F)c3)ccc2[nH]1)C(C)C | 13 |  | 9 | 134 | 241 | 5 | 1 | 510 | 187 | 1790 | 0.7 (≈ 0.666 µg/mL) |  | 175
10 | COC(=O)N[C@H](C(=O)N1CCC[C@H]1c1nc2ccc([C@H]3CC[C@H](c4ccc5nc([C@@H]6CCCN6C(=O)[C@@H](NC(=O)OC)C(C)C)[nH]c5c4)N3c3ccc(C4CCCCC4)cc3)cc2[nH]1)C(C)C | > 30 |  | > 30 | > 90 | > 577 | > 17 | 1 |  |  |  |  |  | 
11 | COC(=O)N[C@H](C(=O)N1CCC[C@H]1c1nc2ccc([C@H]3CC[C@H](c4ccc5nc([C@@H]6CCCN6C(=O)[C@@H](NC(=O)OC)C(C)C)[nH]c5c4)N3c3ccc(N4CCC(c5ccccc5)CC4)cc3)cc2[nH]1)C(C)C |  |  |  |  |  |  |  |  | 46.7 |  | 0.82 (≈ 0.813 µg/mL) | 5.4 | < 25
12 | COC(=O)N[C@H](C(=O)N1CCC[C@H]1c1nc2ccc([C@H]3CC[C@H](c4ccc5nc([C@@H]6CCCN6C(=O)[C@@H](NC(=O)OC)C(C)C)[nH]c5c4)N3c3ccc(Cl)cc3)cc2[nH]1)C(C)C | 44 |  | 22 | 83 | 670 | 28 | 1 | 1160 |  |  |  |  | 
13 | COC(=O)N[C@H](C(=O)N1CCC[C@H]1c1nc2ccc([C@H]3CC[C@H](c4ccc5nc([C@@H]6CCCN6C(=O)[C@@H](NC(=O)OC)C(C)C)[nH]c5c4)N3c3cc(F)c(N4CCC(c5ccc(F)cc5)CC4)c(F)c3)cc2[nH]1)C(C)C | 3 |  | 3 | 20 | 20 | 2 | 2 | 25 |  |  |  |  | 
